Assay outcomes from PubChem.
FN deposition inh: inhibitors of fibronectin matrix deposition, primary screen, AH1F cells, Alexa488-fibronectin fluorescence, plate reader; inhibition, % at 12.6 µM; AH1F fibroblasts, overnight; 350,000 tested, 0.086% active;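 active means mean inhibition across replicates of 30% or more, regardless of how many single replicates reach that level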
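Test system: AH1F fibroblast monolayer depositing Alexa488-labelled fibronectin into matrix. Input: 10000 cells per well. Technique: fluorescence, ex 485 nm, em 525 nm. Buffer or medium: DMEM plus 2% serum, read in PBS. Timing: 1 h cell adhesion before compound, then overnight fibronectin incubation. Compound: single dose, pinned. Read-out basis: inhibition from reduced deposited-fibronectin fluorescence.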
CFTR F508del cor: F508del CFTR correction, initial screen, CFBE line, single point; CFBE cells, YFP halide quenching; stimulated with forskolin plus potentiator P3; % fluorescence drop versus neutral controls; activity (quench increase), % at 7.58 µM; 350,000 tested, 0.36% active; AID 720511, 2013;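 active means mean added fluorescence quench of at least 8% versus neutral control, with both replicates also reaching 8%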;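 further: cells transiently co-express mutant CFTR-F508del with the halide-sensitive YFP; corrector assay measuring rescue of mutant channel to the surface after 24 h compound exposure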
Cneo AK release: Cryptococcus neoformans cell lysis inducers, primary screen, AK release luminescence, single concentration | 360,000 tested, 0.2% active | lysis activity, % at 15 µM | AID 651654, 2012 | C. neoformans lysis, adenylate kinase release luminescence, 4 h; normalised: neutral wells 0, clomiphene wells 100;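 active means mean lysis activity across replicates of at least 80%, whatever share of replicates individually reach that level; inactive means mean lysis activity below 80%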
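Schedule: static 4 h at 37 °C with compound, 1 h detection; system: C. neoformans cells; benchmarks: Clomiphene as positive control; buffer or medium: fresh YPD medium; measure: luminescence rise reflecting yeast cell lysis; measured by: luminescent adenylate kinase detection reagent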
DENV2 CPE rescue: inhibitors of DENV2 cytopathic effect, primary screen, cell-based, plate reader, single concentration | 350,000 tested, 1.7% active | AID 651640, 2012 | DENV2-infected cells, cytopathic effect rescue | CPE inhibition, % at 9.99 µM; in the data active means CPE inhibition above about 20%, passing the limit was not always enough; tested in BHK-21 cells
Xi reactivation: activators of inactive X chromosome reactivation, primary screen, imaging, XiGFP fibroblasts, GFP high-content imaging, set 2. XiGFP mouse fibroblasts, % GFP-positive cells imaging, 3 d; cells co-treated with 5-aza-dC sensitizer; scaled so ellipticine positive control = 100%. activation, % at 7.58 µM. 360,000 tested, 0.055% active. AID 743238, 2013;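 active means mean normalized replicate activation at least 10% and every replicate at or above 10%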
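System: XiGFP fibroblasts, SV40-immortalized. Medium: DMEM plus 5-aza-dC sensitizer. Doses: single point. Timing: 3 d treatment, 15 min room-temperature fixation. Control set: ellipticine 6 µM.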
PGC1a acetyl inh: inhibitors of PGC1a acetylation signal, primary screen, cell-based, U2OS, AlphaScreen, inhibitor mode; AlphaScreen anti-acetyl-lysine; with virally co-expressed GCN5 acetyltransferase; inhibition, % at 15.6 µM; 350,000 tested, 0.17% active;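 active means every replicate shows inhibition of at least 40%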
Large screens that a line does not name were inactive. Compounds with a hit are over-represented: about 1.9% of the library has one in this group of screens.

C[C@@H]1CN([C@H](C)CO)S(=O)(=O)c2ccc(C#CC(C)(C)O)cc2O[C@H]1CN(C)C(=O)C1CC1	none (no result: FN deposition inh, Cneo AK release, DENV2 CPE rescue)
COc1ccc(NC(=O)Nc2ccc3c(c2)CC(=O)N([C@@H](C)CO)C[C@@H](C)[C@H](CN(C)S(=O)(=O)c2ccccc2)O3)cc1	none (no result: Cneo AK release)
C[C@@H]1CCCCO[C@H](CN(C)S(=O)(=O)c2ccccc2)[C@@H](C)CN([C@@H](C)CO)C(=O)c2cc(NC(=O)Nc3cccc4ccccc34)ccc2O1	none
CC(C)(C)OC(=O)N[C@@H]1C=CC(=O)C1	none (no result: Cneo AK release, PGC1a acetyl inh)
CCOC(=O)C1CCCN(c2nc3ccccc3nc2NS(=O)(=O)c2ccc(C)cc2)C1 (stereo not drawn)	CFTR F508del cor 21
Cc1ccccc1-c1nc(CS(=O)(=O)CC(=O)NCc2ccccc2)c(C)o1	CFTR F508del cor 8.8
C[C@@H]1CN([C@@H](C)CO)C(=O)c2cc(NS(=O)(=O)c3cccs3)ccc2O[C@@H](C)CCCCO[C@H]1CN(C)Cc1ccc2c(c1)OCO2	DENV2 CPE rescue 36.6 (no result: FN deposition inh)
C[C@H]1CN([C@@H](C)CO)S(=O)(=O)c2ccc(C#Cc3ccccc3F)cc2O[C@H]1CN(C)C(=O)c1ccc2c(c1)OCO2	CFTR F508del cor 9.6 (no result: FN deposition inh)
COc1ccc(CC(=O)Nc2nccs2)cc1S(=O)(=O)N1CCOCC1	CFTR F508del cor 17.0 (no result: PGC1a acetyl inh)
CO[C@@H]1CN(C)C(=O)c2ccc(NC(=O)Nc3c(C)noc3C)cc2OC[C@H](C)N(CC2CC2)C[C@@H]1C	PGC1a acetyl inh 101
C[C@H](CO)N1C[C@H](C)[C@H](CN(C)Cc2ccc(-c3ccccc3)cc2)Oc2ccc(NC(=O)C3CC3)cc2C1=O	none (no result: FN deposition inh)
C[C@@H]1CCCCO[C@@H](CN(C)Cc2ccncc2)[C@@H](C)CN([C@@H](C)CO)C(=O)c2cc(NC(=O)c3ccncc3)ccc2O1	Cneo AK release 88.9 (no result: DENV2 CPE rescue)
CC(=O)N1[C@@H]2CN(CC3CC3)C[C@H]1C2c1ccc(Br)cc1 (stereo partly drawn)	none (no result: CFTR F508del cor, Cneo AK release, DENV2 CPE rescue, PGC1a acetyl inh)
CCOc1cc(/C=C2\CN(C)C/C(=C\c3ccc(O)c(OCC)c3)C2=O)ccc1O	PGC1a acetyl inh 53
COc1ccc(-n2c(Cc3cc(=O)[nH]c(=O)[nH]3)nnc2SCC(=O)N2CCCC2)cc1	none
C/C(=N\NC(=O)c1c([N+](=O)[O-])c(C)nn1C)c1ccc(NC(=O)C2CCCC2)cc1	none
COCCN(C[C@H]1[C@H](c2ccccc2)[C@H](CO)N1C(C)=O)C(=O)c1ccncc1	DENV2 CPE rescue 25
Cc1ccc(S(=O)(=O)Nc2cccc3c2O[C@@H](CN(C)S(=O)(=O)c2ccc(Cl)cc2)[C@@H](C)CN([C@@H](C)CO)C3=O)cc1	DENV2 CPE rescue 21 (no result: FN deposition inh, Cneo AK release)
OCCCNc1ncnc2c1cnn2-c1ccc(Cl)cc1	none
COc1ccc(N2CCN(CCOc3ccc4c(C)cc(=O)oc4c3)CC2)cc1	none (no result: CFTR F508del cor)
C=C(C)C(=O)N1CC2(CC(c3cccc(NC(=O)/C=C\C)c3)=NO2)C[C@H]1C(N)=O (stereo partly drawn)	DENV2 CPE rescue 128
C[C@@H]1CCCCO[C@H](CN(C)Cc2ccc3c(c2)OCO3)[C@@H](C)CN([C@H](C)CO)C(=O)c2cc(NC(=O)Nc3ccccc3)ccc2O1	none
CC(=O)NCC(=O)NC1CCCc2c1cnn2-c1ccc(C(C)(C)C)cc1 (stereo not drawn)	DENV2 CPE rescue 31
C[C@@H]1CCCCO[C@@H](CN(C)CC2CCCCC2)[C@@H](C)CN([C@@H](C)CO)C(=O)c2cc(NC(=O)Nc3cccc4ccccc34)ccc2O1	none (no result: FN deposition inh)
C[C@H](CO)N1C[C@H](C)[C@H](CN(C)C)Oc2ncc(Br)cc2C1=O	none
Oc1ccc2ccccc2c1C=NNc1ccccn1	CFTR F508del cor 9.7 (no result: FN deposition inh, Cneo AK release, PGC1a acetyl inh)
CCC(=O)Nc1ccc(NC(=O)c2oc3ccccc3c2C)cc1	DENV2 CPE rescue 40
CO[C@H]1CN(C)C(=O)c2cc(NC(=O)C3CCOCC3)ccc2OC[C@@H](C)NC[C@H]1C	Cneo AK release 106.7
CN1C(C(=O)NCc2ccc(OC(F)(F)F)cc2)CC2Cn3c(nc4ccccc43)C21 (stereo not drawn)	DENV2 CPE rescue 32
C[C@@H](O)C#Cc1ccc([C@@H]2[C@H](CO)N3CCCCN(CC4CC4)C[C@@H]23)cc1	Cneo AK release 102.7
NC(c1csc(NC(=O)Nc2ccccc2)n1)C1CCCCC1 (stereo not drawn)	none
O=C(N[C@@H]1CC[C@H](CCNS(=O)(=O)Cc2ccccc2)O[C@H]1CO)c1ccc2c(c1)OCO2	none
CCNC(=O)C[C@H]1CC[C@H]2[C@H](COc3ccc(NC(=O)c4ccc(F)c(F)c4)cc3C(=O)N2C)O1	DENV2 CPE rescue 88.2
Cc1noc(C)c1NC(=O)N(C)C[C@@H]1Oc2cc(C#CCC3CCCC3)ccc2S(=O)(=O)N([C@@H](C)CO)C[C@@H]1C	none
Fc1cccc(-c2ccc(C3[C@@H]4CN(Cc5cccnc5)C[C@H]3N4)cc2)c1 (stereo partly drawn)	none (no result: Cneo AK release)
Cc1ccccc1CSc1ccc(-c2ccc3c(c2)OCO3)nn1	DENV2 CPE rescue 52
CO[C@@H]1CN(C)C(=O)c2ccc(NC(=O)c3cccc(F)c3)cc2OC[C@H](C)N(CC2CC2)C[C@H]1C	none
C[C@@H]1CN([C@H](C)CO)C(=O)c2cc(-c3cccc(F)c3)cnc2O[C@@H]1CN(C)C(=O)C1CCCCC1	none (no result: FN deposition inh)
CO[C@@H]1CN(C)C(=O)c2ccc(NC(=O)C3CCCC3)cc2OC[C@@H](C)N(C(=O)c2ccccc2)C[C@H]1C	none (no result: PGC1a acetyl inh)
CNC[C@@H]1OCCCC[C@@H](C)Oc2ccc(NC(=O)NC(C)C)cc2C(=O)N([C@@H](C)CO)C[C@H]1C	Cneo AK release 87.8
O=C(COC(=O)COc1ccccc1)NCCc1ccccc1	none (no result: Cneo AK release, PGC1a acetyl inh)
CC(C)(C)OC(=O)N[C@H]1C=C[C@@H](CC(=O)OCC(F)(F)F)C1	DENV2 CPE rescue 36 (no result: Cneo AK release, PGC1a acetyl inh)
C=CCN1C(=O)c2ccccc2Sc2ccc(C(=O)NC(C)C)cc21	none
COc1cc(C2CC(=O)c3c(O)cc(O)cc3O2)ccc1O (stereo not drawn)	none (no result: FN deposition inh, Xi reactivation)
COc1cc(C(=O)Nc2ccc3c(c2)ncn3C)cc(OC)c1OC	CFTR F508del cor 12
Cc1cc(C)cc(N(C(=O)c2nsc(Cl)c2Cl)C(C(=O)NC2CCCC2)c2ccc(O)cc2)c1 (stereo not drawn)	none (no result: Cneo AK release, PGC1a acetyl inh)
O=C(C(O)c1ccccc1)N1CCN(S(=O)(=O)c2ccc(F)c(F)c2)CC1 (stereo not drawn)	none (no result: Cneo AK release, PGC1a acetyl inh)
CO[C@@H]1CN(C)C(=O)c2cc(NC(=O)C3CCOCC3)ccc2OC[C@H](C)NC[C@H]1C	none
C[C@H](CO)N1C[C@H](C)[C@H](CN(C)C(=O)Nc2ccccc2)Oc2ccc(N(C)C)cc2CC1=O	DENV2 CPE rescue 45 (no result: FN deposition inh)
Cc1ccc(NC(=O)COc2ccc(Br)cc2CO)cc1S(=O)(=O)N1CCOCC1	CFTR F508del cor 8.6 (no result: PGC1a acetyl inh)
